High-throughput results deposited in PubChem by Johns Hopkins Ion Channel Center.
A selection: hits, their analogues and other compounds. The true share with any hit is near 3.7%.
KCNK3 block – human KCNK3 channel inhibition, primary screen; hit rate 0.84% among 340,000; O14649; CHO-KCNK3 thallium flux, FluxOR fluorescence; active compounds read low; AID 602410; B-score at 10 µM;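 active = B-score under library mean minus 4 SD, starting fluorescence ratio at most library mean plus 5 SD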;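 note: more negative B-score means stronger inhibition of thallium flux through KCNK3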
Kir21 block – blocks the mouse Kir2.1 inward-rectifier potassium channel; P35561; HEK293-Kir2.1, FluxOR thallium flux fluorescence; active compounds read low; B-score at 10 µM; hit rate 0.85% among 310,000; AID 1672;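 active = fluorescence ratio B-score at or below minus 3 SD of library scores, with starting-brightness B-score within 2 SD, cut at about -4.2 in these data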;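 note: channel flux triggered by added potassium and thallium sulfate stimulus; B-score of peak minus minimum fluorescence over baseline after thallium stimulus; more negative B-score means stronger Kir2.1 block with less thallium influx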
KCNK9 block – blocks the human KCNK9 two-pore domain potassium channel; Q9NPC2; HEK293 KCNK9, FluxOR thallium flux fluorescence; active compounds read low; hit rate 1.2% among 310,000; B-score at 10 µM;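 active = ratio B-score over 3 SD below the library mean, with starting fluorescence within 5 SD of its mean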;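 note: negative B-score means less thallium flux so channel inhibition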
KCNQ1 act – human KCNQ1 channel potentiation or activation. P51787. CHO-K1 KCNQ1, thallium flux FluxOR fluorescence; active compounds read high. B-score at 10 µM. hit rate 0.35% among 310,000. AID 2648;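 active = fluorescence ratio B-score, a plate-corrected score, at least three library SD, with initial intensity B-score within 5 SD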
Target sequence (P51787 whole entry, looked up): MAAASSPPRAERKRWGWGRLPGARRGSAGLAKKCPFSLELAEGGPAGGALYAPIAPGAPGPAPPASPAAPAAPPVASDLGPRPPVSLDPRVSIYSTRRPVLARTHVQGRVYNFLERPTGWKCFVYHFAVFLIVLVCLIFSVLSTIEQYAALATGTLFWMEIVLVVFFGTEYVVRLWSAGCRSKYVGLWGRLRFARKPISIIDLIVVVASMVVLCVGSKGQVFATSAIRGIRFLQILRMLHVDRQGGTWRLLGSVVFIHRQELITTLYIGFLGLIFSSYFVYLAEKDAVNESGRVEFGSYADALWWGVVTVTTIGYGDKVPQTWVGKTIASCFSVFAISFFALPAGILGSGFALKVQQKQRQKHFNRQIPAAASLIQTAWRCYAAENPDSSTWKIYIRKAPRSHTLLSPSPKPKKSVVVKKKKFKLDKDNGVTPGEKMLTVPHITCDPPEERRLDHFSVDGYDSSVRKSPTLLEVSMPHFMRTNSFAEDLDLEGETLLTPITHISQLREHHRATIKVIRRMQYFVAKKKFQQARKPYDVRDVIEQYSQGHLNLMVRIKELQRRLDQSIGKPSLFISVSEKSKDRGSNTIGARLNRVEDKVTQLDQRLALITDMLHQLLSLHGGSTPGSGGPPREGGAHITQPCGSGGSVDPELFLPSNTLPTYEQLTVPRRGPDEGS
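Assay system: CHO-K1 cells stably expressing KCNQ1; Medium: assay buffer with matched DMSO; Also added: K+/Tl+ depolarizing stimulus; Dosing: single dose; Timing: dye 90 min, compound 20 min, room temperature; Measured by: kinetic FluxOR thallium fluorescence, 10-s 1-Hz baseline, 110-s post-stimulus read; Read-out: peak-minus-minimum fluorescence over initial fluorescence, negative-control normalized, B-scored.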
KCNQ1 inh – inhibitors of human KCNQ1 potassium channel; B-score at 10 µM; AID 2642; hit rate 1.3% among 310,000; CHO-K1 KCNQ1, FluxOR thallium flux fluorescence; active compounds read high;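 active = compounds whose thallium flux B-score, printed positive for inhibition, exceeds three library SD while starting fluorescence stays within three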;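 note: channel opened by potassium depolarization with thallium stimulus after 20 min compound exposure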
hERG rescue – hERG (human) protection from proarrhythmic block. hit rate 0.51% among 310,000. CHO-hERG, FluxOR thallium flux, dofetilide IC70 present. activation (rescue from dofetilide block), less the hit threshold, % at 10 µM. Q12809;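 active = activation above the mean of controls blocked by dofetilide plus 5 SD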;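 note: thallium influx through hERG after potassium depolarization seen as dye fluorescence rise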
KCNK3 inh conf – confirmation of human KCNK3 two-pore domain potassium channel inhibitors | CHO-KCNK3 thallium flux, FluxOR fluorescence; 0% buffer, 100% carvedilol maximal block | ratio percent of control, % at 10 µM | shares compounds with KCNK3 block | hit rate 99% among 2,400;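 active = ratio percent of control, averaged over triplicates, above buffer control mean plus 5 SD, cut at about 64% in these data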;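 note: ratio is the fluorescence rise from min to max over baseline after thallium stimulus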
KCNK3 uninduced – KCNK3 inhibitor counter-screen hit in non-induced cells. shares compounds with KCNK3 block. non-induced KCNK3 parental cells, FluxOR thallium flux; active compounds read low. thallium flux ratio (lower = more inhibition) at 10 µM. hit rate 40% among 2,400;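 active = thallium flux ratio, averaged over three wells, more than 5 SD below the buffer control mean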;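 note: host cells are CHO cells without KCNK3 induction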
Hits are given with their value; 0 = inactive; - = no result given.

SMILES	KCNK3 block	Kir21 block	KCNK9 block	KCNQ1 act	KCNQ1 inh	hERG rescue	KCNK3 inh conf	KCNK3 uninduced
CC(=O)c1ccccc1NS(=O)(=O)c1cccc2nsnc12	0	0	0	0	0	0	-	-
Oc1cc2c(cc1CN1CCN(c3cccc(C(F)(F)F)c3)CC1)CCC2	-9.4	0	0	0	0	0	100	0.15
CCOC(=O)CCN1C(=O)c2ccccc2Sc2ncccc21	0	0	0	0	0	0	-	-
COc1cccc2cc(C(C)N(CCCN3CCOCC3)C(=S)Nc3ccc(C)cc3)oc12 (centres undefined)	-9.5	0	0	0	0	0	105.3	0
COc1ccc(CCN2C(=S)N(C)C(=O)C2CC(=O)Nc2ccc(OC)cc2)cc1 (centres undefined)	-9.2	0	0	0	0	0	86.3	0.147
CC[C@@H]1C=C(C(=O)O)[C@H](c2ccc(Br)cc2)N1S(=O)(=O)c1ccc(C)cc1	0	-	-	-	-	-	-	-
Cc1cc(C)cc(CC2CC(=O)N(c3ccc([N+](=O)[O-])cc3)C2=O)c1 (centres undefined)	0	0	0	0	0	0	-	-
CC(C)(C)c1ccc(C(=O)NCCC(=O)N2CCN(c3ncccn3)CC2)cc1	-12	0	0	0	0	0	86	0
COc1ccc(-c2csc3ncn(-c4ccccc4OC)c(=O)c23)cc1OC	0	0	0	0	0	0	-	-
CN1CCN/C1=C(/C(Cl)=C(Cl)Cl)[N+](=O)[O-]	0	0	0	0	0	0	-	-
C/C(=N\NC(=O)c1cc2c(s1)CCC(C)C2)c1ccncc1 (centres undefined)	0	0	0	0	0	0	-	-
CCc1cccc(CC)c1NC(=S)NCC(c1cccnc1)N(C)C (centres undefined)	0	0	0	0	0	0	-	-
CCCN1Cc2cccc(C(=O)NCCc3cccc(C)c3)c2C1=O	-9.73	0	0	0	0	0	110.0	0.151
Nc1ncnc2c1c(-c1ccc(Oc3ccccc3)cc1)cn2C1CCCC1	-12	-	-	-	-	-	115	0
Cc1c(/C=N/NC(=O)c2ccccc2O)c2ccccn2c1C(=O)c1ccc(F)cc1	-11	0	-7.9	0	10	0	129	0.16
Cc1cc(C)c(-c2cc(NC(=O)COC(=O)c3ccc(CO)cc3)n(-c3ccccc3)n2)cc1C	0	0	0	0	0	0	-	-
CCCCc1nn(-c2cc(Cl)ccc2OC)c2c1C(=O)CC(C)(C)C2	-10.1	0	0	0	0	0	92.3	0
COc1ccccc1N1CCN(C(c2cccs2)C(C)NS(=O)(=O)c2ccccc2)CC1 (centres undefined)	-9.61	0	0	0	6	0	95.7	0
COc1ccc2sc(-c3ccc(SC)cc3)c(/C=C/c3ccc(OC)c(OC)c3)c2c1	0	-	-	-	-	-	-	-
Cc1ccc(NC(=O)c2ccc(Cl)c(S(=O)(=O)N3CCCCCC3)c2)nc1	-9.7	0	0	0	0	0	115	0
COc1ccc(-c2nc(SC(C)C(=O)NCC3CCCO3)n[nH]2)cc1 (centres undefined)	0	0	0	0	0	0	-	-
Cc1cc([N+](=O)[O-])ccc1-c1ccc(/C=N/NC(=O)c2ccc(Br)o2)o1	-9.4	0	0	0	0	0	105	0
CCCc1cc(=O)[nH]c(SC(C)C(=O)N2c3ccccc3CC2C)n1 (centres undefined)	0	-	-	-	-	-	-	-
O=C(COC(=O)c1ccccc1-c1ccccc1[N+](=O)[O-])c1ccccc1	-10.5	0	0	0	0	0	92.0	0
Cc1cccc(N=Nc2c(C)c(C#N)c(O)[nH]c2=O)c1	0	0	0	0	0	0	-	-
SMILES	KCNK3 block	Kir21 block	KCNK9 block	KCNQ1 act	KCNQ1 inh	hERG rescue	KCNK3 inh conf	KCNK3 uninduced
Cc1ccc(NC(=O)c2cccc(S(=O)(=O)N3CCN(c4ccccc4)CC3)c2)nc1	0	0	0	0	0	0	-	-
CCOC(=O)C1=C(C)N=c2s/c(=C/c3cccc([N+](=O)[O-])c3O)c(=O)n2C1c1ccccc1 (centres undefined)	-12	0	0	0	13	0	124	0.1
C/C(=N\N=C1\NC(=O)C(Cc2ccccc2)S1)c1ccccc1 (centres undefined)	-10	0	0	0	0	0	103	0.16
O=C(/C=C\c1ccc2c(c1)OCO2)Nc1c2c(nn1-c1ccc(Cl)cc1)CSC2	-8.9	0	-7	0	0	0	65	0
O=[N+]([O-])c1ccc(Nc2c3ccccc3nc3ccccc23)cc1	-12.3	0	0	0	0	0	119.7	0.149
CC(C)c1cccc(C(C)C)c1NC(=O)CN1C(=O)NC2(CCCC2)C1=O	0	0	0	0	0	0	-	-
CCn1cc(CNC(=O)C2CCC(=O)N(Cc3ccc(Cl)cc3)C2)cn1 (centres undefined)	0	0	0	0	0	0	-	-
COC(=O)c1cc(NC2c3ccccc3C(=O)N2c2cccnc2)cc(C(=O)OC)c1 (centres undefined)	-9.04	0	0	0	0	0	119.3	0.154
O=C(c1cc(-c2cccc(Cl)c2)on1)N1CCCCCC1	-10	0	0	0	0	0	114	0
Cc1cc(Br)ccc1NC(=O)CN(C)C(=O)c1cccc(S(=O)(=O)N2CCN(C)CC2)c1	0	-	-	-	-	-	-	-
COC(=O)c1ccccc1NC(=O)/C=C/C(=O)O	0	0	0	0	0	0	-	-
CCOc1ccccc1NC(=O)N1CCc2ccccc2C1	-9	0	0	0	0	0	84	0
O=C(Nc1ccc(Nc2ccccc2)cc1)c1ccc(Cl)c([N+](=O)[O-])c1	-10.9	0	0	0	0	0	125.0	0.153
Cc1ccc2oc(=O)n(CCCOc3ccccc3C)c2c1	-11	0	0	0	0	0	121	0.14
COc1ccc(C(=O)Nn2c(SCC(=O)c3ccccc3)nc3ccccc3c2=O)cc1	0	0	0	0	0	0	-	-
CCOC(=O)C1CCN(S(=O)(=O)c2ccc3c(c2)NC(=O)CS3)CC1	0	0	0	0	0	0	-	-
O=C(Nc1cccc(-c2nc3ccccc3s2)c1)c1cc(=O)c2ccccc2o1	0	0	0	0	0	0	-	-
COC(=O)C1CCN(C(=O)COC(=O)c2cc(-c3ccccc3)nc3ccc(OC)cc23)CC1	-12.2	-	-	-	-	-	105.3	0
Cc1cccc(C(=O)O/N=C(\c2ccccc2)c2cccnc2)c1	-8.89	0	0	0	0	0	102.3	0
O=C(CN1C(=O)COc2ccc(S(=O)(=O)N3CCOCC3)cc21)NCc1ccco1	0	0	0	0	0	0	-	-
COc1ccc(NC(=O)C2CCCN(CCCc3ccccc3)C2)cc1OCC(C)C (centres undefined)	-9.8	0	0	0	0	0	99	0
Cc1c(C(C)(C)C)sc(=NC(=O)c2ccccc2O)n1C	-9.7	0	0	0	0	0	65	0
CCOc1ccc(NC(=O)c2cccc(-n3cccc3)c2)cc1S(=O)(=O)N1CCOCC1	0	-	-	-	-	-	-	-
